Test results from ChEMBL document CHEMBL4190359, “Synthesis and Investigation of S-Substituted 2-Mercaptobenzoimidazoles as Inhibitors of Hedgehog Signaling” (ACS Med Chem Lett, 2017).
Activity calls are given as the source filed them. The calls are words filed in the database; no cut-off is given here.

Key:
[1] = (§1) Inhibition of Hedgehog signaling pathway in mouse C3H10T1/2 cells assessed as reduction in purmorphamine-induced increase in alkaline phosphatase level using CDP-star as substrate pretreated for 1 hr followed by purmorphamine addition measured after 5 days by luminescence assay; assay type: cell-based
Method in brief: (§2)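 Osteogenesis assay in multipotent C3H/10T1/2 mesenchymal progenitor cells; differentiation to osteoblasts driven by SMO agonist purmorphamine; read-out is induced alkaline phosphatase expression; IC50 derived from reduction of this signal.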

[2] = target: T1, Alkaline phosphatase, tissue-nonspecific isozyme (Homo sapiens) (UniProt P05186); assay: Inhibition of recombinant human C-terminal His6-tagged alkaline phosphate activity (Leu18 to Ser502 residues) using CDP-star as substrate pretreated for 30 mins followed by substrate addition measured after 60 mins by luminescence assay
T1 sequence (whole entry): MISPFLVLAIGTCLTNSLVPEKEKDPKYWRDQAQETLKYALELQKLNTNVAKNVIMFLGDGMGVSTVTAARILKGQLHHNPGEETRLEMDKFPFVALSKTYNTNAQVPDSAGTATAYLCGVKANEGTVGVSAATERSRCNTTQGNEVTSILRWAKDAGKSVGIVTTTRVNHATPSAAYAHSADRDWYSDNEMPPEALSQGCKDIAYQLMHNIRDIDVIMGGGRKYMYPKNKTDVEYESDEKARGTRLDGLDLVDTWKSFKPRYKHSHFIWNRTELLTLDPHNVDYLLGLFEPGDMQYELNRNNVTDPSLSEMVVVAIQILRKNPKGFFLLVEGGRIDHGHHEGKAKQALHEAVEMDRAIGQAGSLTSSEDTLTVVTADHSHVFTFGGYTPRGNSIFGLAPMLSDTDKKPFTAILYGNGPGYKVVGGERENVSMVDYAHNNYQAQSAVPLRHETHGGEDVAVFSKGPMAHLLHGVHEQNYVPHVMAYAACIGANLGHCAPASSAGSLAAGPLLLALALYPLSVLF

[3] = Cytotoxicity against mouse C3H10T1/2 cells assessed as cell viability by CellTiter-Glo assay; assay type: cell-based, C3H 10T1/2; design: concentration or dose not given beside the values; settings: read-out: Activity
[4] = Inhibition of Hedgehog signaling in mouse Shh Light2 cells assessed as reduction in purmorphamine-induced Gli mediated transcriptional activity pretreated for 1 hr followed by purmorphamine addition measured after 48 hrs by luciferase reporter gene assay; assay type: cell-based
[5] = Cytotoxicity against mouse Shh Light2 cells assessed as cell viability by CellTiter Glo assay; assay type: cell-based, Shh Light II; design: concentration or dose not given beside the values; settings: read-out: Activity
Shh Light II = assay: Cytotoxicity against mouse Shh Light2 cells by CellTiter Glo assay; assay type: cell-based
C3H 10T1/2 = assay: Cytotoxicity against mouse C3H10T1/2 cells by CellTiter-Glo assay; assay type: cell-based
Mus musculus = organism: Mus musculus; assay: as §1; assay type: cell-based; method in brief: as §2
Homo sapiens = organism: Homo sapiens; assay: Inhibition of Hedgehog signaling pathway (unknown origin); settings: concentration not given here
[6] = Mus musculus, C3H 10T1/2, read-out: IC50
[7] = Mus musculus, Shh Light2, read-out: IC50

For COc1ccccc1OCCSc1nc2ccccc2[nH]1, the IC50 [1, 6] was 2.61 µM, the inhibition [2] was “inactive” and the viability [3] was over 80%.

In the case of Cc1cccc(OCCSc2nc3ccccc3[nH]2)c1, the IC50 [1, 6] is reported as 2.08 µM, the inhibition [2] is reported as “inactive” and the viability [3] is reported as over 80%. The IC50 [4, 7] was 5.11 µM and the viability [5] was over 80%.

With Fc1ccccc1OCCSc1nc2ccccc2[nH]1 the IC50 [1, 6] was 2.32 µM, the inhibition [2] was “inactive” and the viability [3] was over 80%.

In the case of COC(=O)c1cccc(OCCSc2nc3ccccc3[nH]2)c1, the IC50 [1] is reported as “Not Active”, the inhibition [2] is reported as “inactive” and the viability [3] is reported as over 80%. For the same compound, the IC50 [4] was “Not Active” and the viability [5] was over 80%.

In the case of Cc1ccc(C)c(OCCSc2nc3ccccc3[nH]2)c1C, the IC50 [1, 6] is reported as 2.9 µM, the inhibition [2] is reported as “inactive” and the viability [3] is reported as over 80%.

In the case of Oc1ccc(OCCSc2nc3ccccc3[nH]2)cc1, the IC50 (Shh Light II) is reported as 7.7 µM, the IC50 [1, 6] is reported as 2.23 µM and the inhibition [2] is reported as “inactive”. The IC50 (C3H 10T1/2) was 7.12 µM and the IC50 [4, 7] was 8.12 µM.

For O=[N+]([O-])c1cccc(OCCSc2nc3ccccc3[nH]2)c1, the IC50 [1, 6] was 4.47 µM, the inhibition [2] was “inactive” and the viability [3] was over 80%. It also gave an IC50 [4, 7] of 6.49 µM and a viability [5] of over 80%.

In the case of Cc1ccc2nc(NCCOc3c(C)cccc3C)sc2c1, the IC50 [1, 6] is reported as over 10 µM, the inhibition [2] is reported as “inactive” and the viability [3] is reported as over 80%.

With CC(C)c1ccccc1OCCSc1nc2ccccc2[nH]1 the IC50 [1, 6] was over 10 µM, the inhibition [2] was “inactive” and the viability [3] was over 80%.

For Cc1ccc(OCCCSc2nc3ccccc3[nH]2)cc1, the IC50 [1, 6] was 6.29 µM, the inhibition [2] was “inactive” and the viability [3] was over 80%.

With Cc1cccc(C)c1OCCSc1nc2ccccc2[nH]1 the inhibition (Mus musculus) was “Dose-dependent effect”, the IC50 [1, 6] was 1.76 µM and the inhibition [2] was “inactive”. The viability [3] was over 80%, the IC50 [4, 7] was 3.16 µM and the viability [5] was over 80%.

For Cc1cc(OCCSc2nc3ccccc3[nH]2)ccc1Cl, the IC50 [1, 6] was 2.57 µM, the inhibition [2] was “inactive” and the viability [3] was over 80%. For the same compound, the IC50 [4, 7] was 7.89 µM and the viability [5] was over 80%.

In the case of Cc1cccc(SCCSc2nc3ccccc3[nH]2)c1, the IC50 [1, 6] is reported as 3.06 µM, the inhibition [2] is reported as “inactive” and the viability [3] is reported as over 80%. It also gave an IC50 [4, 7] of 3.48 µM and a viability [5] of over 80%.

In the case of Clc1cc(Cl)c(SCCSc2nc3ccccc3[nH]2)cc1Cl, the IC50 [1, 6] is reported as 5.71 µM, the inhibition [2] is reported as “inactive” and the viability [3] is reported as over 80%.

In the case of Cc1ccc(C)c(OCCSc2nc3ccccc3[nH]2)c1, the IC50 [1, 6] is reported as 6.41 µM, the inhibition [2] is reported as “inactive” and the viability [3] is reported as over 80%.

In the case of Cc1ccccc1OCCSc1nc2ccccc2[nH]1, the IC50 [1, 6] is reported as 4.26 µM, the inhibition [2] is reported as “inactive” and the viability [3] is reported as over 80%. It also gave an IC50 [4, 7] of 6.93 µM and a viability [5] of over 80%.

In the case of COc1ccc(SCCSc2nc3ccccc3[nH]2)cc1, the IC50 [1, 6] is reported as 5.63 µM, the inhibition [2] is reported as “inactive” and the viability [3] is reported as over 80%. The IC50 [4, 7] was 3.55 µM and the viability [5] was over 80%.

For c1ccc(-c2ccc(OCCSc3nc4ccccc4[nH]3)cc2)cc1, the IC50 [1] was “Not Active”, the inhibition [2] was “inactive” and the viability [3] was over 80%.

In the case of Cc1ccc2nc(NCCOc3ccccc3)sc2c1, the IC50 [1] is reported as “Not Active”, the inhibition [2] is reported as “inactive” and the viability [3] is reported as over 80%.

For c1ccc(OCCSc2nc3ccccc3[nH]2)cc1, the IC50 [1, 6] was 2.22 µM, the inhibition [2] was “inactive” and the viability [3] was over 80%. For the same compound, the IC50 [4, 7] was 8.92 µM and the viability [5] was over 80%.

For CS(=O)(=O)c1ccc(C(=O)Nc2ccc(Cl)c(-c3ccccn3)c2)c(Cl)c1 [VISMODEGIB], the IC50 [1, 6] was 0.14 µM, the inhibition [2] was “inactive” and the viability [3] was over 80%. For the same compound, the IC50 [4, 7] was 0.98 µM and the viability [5] was over 80%.

In the case of Clc1ccc(SCCCSc2nc3ccccc3[nH]2)cc1, the IC50 [1, 6] is reported as 2.85 µM, the inhibition [2] is reported as “inactive” and the viability [3] is reported as over 80%. The IC50 [4, 7] was over 10 µM and the viability [5] was over 80%.

With Cc1cccc(OCCCSc2nc3ccccc3[nH]2)c1 the IC50 [1] was “Not Active”, the inhibition [2] was “inactive” and the viability [3] was over 80%.

With CC(C)c1cccc(OCCSc2nc3ccccc3[nH]2)c1 the IC50 [1, 6] was 9.17 µM, the inhibition [2] was “inactive” and the viability [3] was over 80%.

With Cc1cccc(C)c1OCCCSc1nc2ccccc2[nH]1 the IC50 [1, 6] was 5.6 µM, the inhibition [2] was “inactive” and the viability [3] was over 80%. It also gave an IC50 [4, 7] of 4.12 µM and a viability [5] of over 80%.

CCOC(=O)CCCn1c(SCCOc2c(F)cccc2F)nc2ccccc21 showed an inhibition (Homo sapiens) of 12%.

For c1ccc2cc(OCCSc3nc4ccccc4[nH]3)ccc2c1, the IC50 [1, 6] was 4.49 µM, the inhibition [2] was “inactive” and the viability [3] was over 80%. The IC50 [4, 7] was 7.29 µM and the viability [5] was over 80%.

For Cc1ccc(OCCSc2nc3ccccc3[nH]2)c([N+](=O)[O-])c1, the IC50 [1] was “Not Active”, the inhibition [2] was “inactive” and the viability [3] was over 80%.
